Consider one compound from publication PMC12089494 (Nature Communications, 2025).

Converted amounts (≈) assume the structure as drawn. Like-named read-outs stand apart in the source and are kept apart here.

The nature of data set [1]: Single-pass intestinal perfusion. It is filed as in vivo, Wistar rats. Put shortly:
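Male Wistar germ-free and age-matched SPF rats (6-week-old, 250–300 g), n = 6 per group. Fasted 12 h with free water, anaesthetised with intramuscular ketamine-xylazine (80 mg/kg and 20 mg/kg), kept on a heated surface at 37 ± 1 °C. Intestine perfused single-pass in situ for 2 h, sampled at 15-min intervals, and Peff determined. Perfused and unperfused segments were collected for microbiological detection.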

Data set [2] in a line: SPIP in GF rats mono-colonized with BTWT/BFWT or BTΔSPT/BFΔSPT. It is filed as in vivo, Wistar rats. The conditions noted are these: for Peff plateau: SPIP 30 mg/L NAC. In a few lines:
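Germ-free Wistar rats (6-week-old) fed a fat-free diet (0% kcal fat, 76% carbohydrate, 24% protein) containing only PAA for 12 weeks. Wild-type or SPT-deleted Bacteroides strains, grown anaerobically at 37 °C in BHI with […] cysteine and resuspended in oxygen-free PBS, then given with the diet (10⁸ CFU/μL of PBS per rat, three times weekly) for 8 weeks. In situ single-pass perfusion and Peff determination followed.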

The conditions of data set [3]: cited from earlier work.
For data set [4] the following is noted: cited from earlier work. The source holds these as a separate data set.

The aqueous solubility is how much of the substance goes into solution per volume.

As for `CC(=O)N[C@@H](CS)C(=O)O` [NAC, N-Acetylcysteine], the Peff plateau in data set [1] (GF rats, SPIP) was 1.446 × 10^–4 cm/s; in data set [2] (GF^BFΔSPT rats) it was 1.417 × 10^–4 cm/s; in data set [2] (GF^BTΔSPT rats) it was 1.216 × 10^–4 cm/s. For the same compound, in data set [1] (GF vs SPF rats), the “Peff increase in GF rats than SPF controls” value is “two-fold increase”. The “Peff increase than GF^BTWT and GF^BFWT littermates” value in data set [2] (GF^BTΔSPT and GF^BFΔSPT rats vs wild-type colonized) is reported as “approximately with the two-fold increase”. The aqueous solubility in data set [3] and in data set [3] (pH 7.4) was 163.9 mg/mL (≈ 1000 mM) each time. In data set [4] (different populations), the “within-study coefficients of variability (CVs)” value is listed as 35-45%. Moreover, the tmax in data set [4] (oral dose of NAC 400 mg, reduced form) is listed as 30 min. Further, the “Bio-availability, reduced form” value in data set [4] (oral dose of NAC 400 mg) is 4.0%. The “Bio-availability, total drug” value in data set [4] (oral dose of NAC 400 mg) is 9.1%. Besides, in data set [4] (oral dose of NAC 400 mg), the “Cmax of the reduced form” value was 3470 ng/mL.
